Experimental data from different studies.
Lines come from different studies, so protocols differ.
Target: SRSF protein kinase 3 (SRPK3, Homo sapiens, UniProt Q9UPE1)

With `O=C(NCC1CCOCC1)c1n[nH]cc1NC(=O)c1c(F)cccc1F` the remaining binding was 83% (binding, competition with immobilised ligand; 1 µM).
With `NS(=O)(=O)c1cc(NC(=O)Cc2ccccc2)ccc1Oc1cccc(Cl)c1` the remaining binding was 100% (cell-free assay, competition with immobilised ligand; 1 µM).
For `O=C(c1ccc(Nc2ncc(Cl)c(-c3ccc(Cl)s3)n2)cc1)N1CCC(N2CCCC2)CC1`, the remaining binding was 100% (binding, competition with immobilised ligand; 1 µM).
With `C=CC(=O)N1CCC(C(=O)NCC(=O)N2CCN(c3nc(-c4cnc(N)nc4C(F)F)nc(N4CCOCC4)n3)CC2)CC1` the remaining binding was 99% (binding, competition with immobilised ligand; 1 µM).
For `CCC(=N\O)/C(C)=C/c1ccc(F)cc1`, the remaining binding was 91% (cell-free assay, competition with immobilised ligand; 1 µM).
For `CNC(=O)[C@@H]1CC[C@@H](n2c(-c3ccc4cnccc4c3)nc3ccc(C(=O)NCc4cccc(C(N)=O)c4)cc32)C1`, the remaining binding was 92% (binding, competition with immobilised ligand; 1 µM).
With `CO[C@H]1CC[C@H](CNc2ccc(S(=O)(=O)NC(=O)c3ccc(N4CCN(CC5=C(c6ccc(Cl)cc6)CC(C)(C)CC5)CC4)cc3Oc3cnc4[nH]ccc4c3)cc2[N+](=O)[O-])CC1` the remaining binding was 100% (cell-free assay, competition with immobilised ligand; 1 µM).
For `O=C(NCCCN1CCOCC1)c1ccc(Nc2nccc(-c3cc4ccccc4s3)n2)cc1`, the remaining binding was 99% (binding, competition with immobilised ligand; 1 µM).
With `c1cnn2ncc(-c3ccnc(N4CCC45COC5)n3)c2c1` the remaining binding was 66% (binding; 1 µM).
With `CC(=O)N1CCC(c2ccc(C(=O)NC3=NCCN3)cc2C(F)(F)F)CC1` the remaining binding was 100% (cell-free assay, competition with immobilised ligand; 1 µM).
`F[C@@H]1CCN(c2nccc(-c3cnn4ncccc34)n2)C1` has a remaining binding of 100% (binding; 1 µM).
`O=C(NCCCN1CCOCC1)c1ccc(Nc2ncc(Cl)c(-c3ccc(Cl)s3)n2)cc1` has a remaining binding of 100% (binding, competition with immobilised ligand; 1 µM).
For `c1cncc(-c2cccc(Nc3nccc(NC4CCCCC4)n3)c2)c1`, the remaining binding was 55% (binding, competition with immobilised ligand; 10 µM).
`CN(CCCC(F)(F)F)c1nccc(-c2cnn3ncccc23)n1` has a remaining binding of 100% (binding; 1 µM).
For `COc1ncc2cc3ccccc3nc2c1C#N`, the remaining binding was 98% (cell-free assay, competition with immobilised ligand; 5 µM).
The remaining binding of `CN(C)c1nccc(-c2cnn3ncccc23)n1` is reported as 92% (binding; 1 µM).
For `CCS(=O)(=O)c1cc2cc(C[C@@](O)(CC(C)(C)c3ccc(F)cc3C(N)=O)C(F)(F)F)[nH]c2cn1`, the remaining binding was 100% (cell-free assay, competition with immobilised ligand; 1 µM).
With `C[C@@H]1CN(c2ccc3ncc(-c4ccc5[nH]nc(C6CC6)c5c4)n3n2)C[C@H](C)O1` the remaining binding was 97% (binding, competition with immobilised ligand; 50 nM).
For `N[C@H]1CCN(c2nccc(-c3cnn4ncccc34)n2)C1`, the remaining binding was 66% (binding; 1 µM).
`Nc1ncc2c(n1)-c1c([nH]c3ccc(C#CC4CC4)cc13)CCCC2` has a remaining binding of 90% (binding, competition with immobilised ligand; 1 µM).
For `C[C@@H]1CCN(c2nccc(-c3cnn4ncccc34)n2)C1`, the remaining binding was 55% (binding; 1 µM).
`CCCCN(CCCC)C(=O)CN1C[C@@H](c2cc(OC)c3c(c2)OCO3)[C@H](C(=O)O)[C@H]1CC(C)(C)CCC` has a remaining binding of 100% (cell-free assay, competition with immobilised ligand; 1 µM).
The remaining binding of `CC1CCCN1c1nccc(-c2cnn3ncccc23)n1` (stereo not drawn) is reported as 86% (binding; 1 µM).
For `Cc1c(NC(=O)c2cc(C(N)=O)nc3cc(F)ccc23)c(C(F)(F)F)nn1Cc1ccc(C#N)cc1`, the remaining binding was 100% (cell-free assay, competition with immobilised ligand; 1 µM).
